From ChEMBL document CHEMBL1123111, “Potential inhibitors of S-adenosylmethionine-dependent methyltransferases. 8. Molecular dissections of carbocyclic 3-deazaadenosine as inhibitors of S-adenosylhomocysteine hydrolase” (1985)

Tests used:
L929 [1] = assay: Compound was evaluated for cellular toxicity by [3H]thymidine incorporation into DNA of uninfected L-929 cells after 36h exposure; type: functional, Mus musculus; parameters: concentration or dose not given beside the values
How it was run: (§1)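 Uninfected mouse L-929 monolayers (2.5 × 10^6 cells/60-mm dish) exposed to 10 µM compound or no drug in serum-free KU-1 medium for 36 or 72 h. Then pulsed with [3H]thymidine. Cells trypsinized, precipitated in 10% TCA at 4 °C, and precipitates collected on glass-fibre filters. Filters solubilized and counted by liquid scintillation. Incorporation expressed as percent of untreated controls.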

L929 [2] = assay: Compound was evaluated for cellular toxicity by [3H]thymidine incorporation into DNA of uninfected L-929 cells after 72 hr exposure; type: functional, Mus musculus; parameters: concentration or dose not given beside the values; how it was run: as §1
L929 [3] = assay: Ability to inhibit Vaccinia virus plaque formation after 72 hr in monolayer cultures of mouse L-929 cells; type: functional; parameters: concentration or dose not given beside the values
[4] = target: Adenosylhomocysteinase (Bos taurus) (UniProt Q3MHL4); assay: Evaluated for the inhibition of bovine liver S-adenosyl-homocysteine hydrolase at concentration 2.0 mM
Sequence of Adenosylhomocysteinase (Bos taurus) (Q3MHL4 whole entry, looked up): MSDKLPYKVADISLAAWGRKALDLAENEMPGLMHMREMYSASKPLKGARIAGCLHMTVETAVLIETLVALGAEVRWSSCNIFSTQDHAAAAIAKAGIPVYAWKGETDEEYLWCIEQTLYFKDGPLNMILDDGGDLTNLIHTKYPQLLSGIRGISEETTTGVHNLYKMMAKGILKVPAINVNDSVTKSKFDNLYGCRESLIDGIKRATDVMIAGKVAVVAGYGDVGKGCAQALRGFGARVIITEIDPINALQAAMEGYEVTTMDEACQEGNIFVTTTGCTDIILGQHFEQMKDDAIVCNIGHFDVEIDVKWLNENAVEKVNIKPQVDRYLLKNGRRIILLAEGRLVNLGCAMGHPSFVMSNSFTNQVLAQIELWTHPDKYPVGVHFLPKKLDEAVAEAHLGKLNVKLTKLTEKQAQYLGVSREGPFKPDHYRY

## Nc1nccc2c1ncn2[C@@H]1C[C@H](CO)[C@@H](O)[C@H]1O [3-DEAZAARISTEROMYCIN A]
L929 [1]
  Control: 86%
L929 [2]
  Control: 246%
L929 [3]
  Inhibition: 95%

## Nc1nccc2c1ncn2CC(O)CO (centres undefined)
L929 [1]
  Control: 88%
[4]
  inhibition: 95%
L929 [2]
  Control: 138%
L929 [3]
  Inhibition: 53%

## Nc1nccc2c1ncn2CCCCO
L929 [1]
  Control: 102%
[4]
  inhibition: 12%
L929 [2]
  Control: 110%
L929 [3]
  Inhibition: 51%

## Nc1nccc2c1ncn2CCO
L929 [1]
  Control: 95%
[4]
  inhibition: 27%
L929 [2]
  Control: 113%
L929 [3]
  Inhibition: 33%

## Nc1nccc2c1ncn2C(CO)CCCO (centres undefined)
L929 [1]
  Control: 91%
[4]
  inhibition: 50%
L929 [2]
  Control: 140%
L929 [3]
  Inhibition: 27%
